≈ marks a conversion by molar mass, not a printed value.
Legend:
[1] = fAUC/MIC in osteomyelitis patient cancellous bone at 400 mg, po administered for every 24 hrs at PKPD breakpoint at 0.375 mg/liter; assay type: functional
Method in brief: (§1)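 PKPD targets were derived by reverse engineering from success rates in clinical osteomyelitis studies, the expected AUCs at the doses used there, and published MIC distributions. Bone targets (total drug) use a ciprofloxacin bone/serum AUC ratio of 0.63. Concentration profiles were simulated for 10,000 patients given 400 mg orally q24h at steady state, without residual error, with serum protein binding assumed at 50%.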

[2] = fAUC/MIC in osteomyelitis patient serum at 400 mg, po administered for every 24 hrs at PKPD breakpoint at 0.19 mg/liter; assay type: functional; method in brief: as §1
Staphylococcus aureus = experiment: Antimicrobial activity against Staphylococcus aureus
[3] = fAUC/MIC in osteomyelitis patient cancellous bone at 400 mg, po administered for every 24 hrs at PKPD breakpoint at 0.25 mg/liter; assay type: functional; method in brief: as §1
[4] = fAUC/MIC in osteomyelitis patient cortical bone at 400 mg, po administered for every 24 hrs at PKPD breakpoint at 0.25 mg/liter; assay type: functional; method in brief: as §1
[5] = fAUC/MIC in osteomyelitis patient cortical bone at 400 mg, po administered for every 24 hrs at PKPD breakpoint at 1 mg/liter; assay type: functional; method in brief: as §1
[6] = Drug level in osteomyelitis patient cortical bone at 400 mg, po administered for every 24 hrs; assay type: ADME, organism-based, Bone element; conditions: human, in vivo
[7] = Drug level in osteomyelitis patient cancellous bone at 400 mg, po administered for every 24 hrs; assay type: ADME, organism-based; conditions: human, in vivo
[8] = fAUC/MIC in osteomyelitis patient cortical bone at 400 mg, po administered for every 24 hrs at PKPD breakpoint at 0.5 mg/liter; assay type: functional; method in brief: as §1
[9] = fAUC/MIC in osteomyelitis patient serum at 400 mg, po administered for every 24 hrs at PKPD breakpoint at 0.375 mg/liter; assay type: functional; method in brief: as §1
[10] = fAUC/MIC in osteomyelitis patient cancellous bone at 400 mg, po administered for every 24 hrs at PKPD breakpoint at 1 mg/liter; assay type: functional; method in brief: as §1
[11] = fAUC/MIC in osteomyelitis patient serum at 400 mg, po administered for every 24 hrs at PKPD breakpoint at 1 mg/liter; assay type: functional; method in brief: as §1

COc1c(N2C[C@@H]3CCCN[C@@H]3C2)c(F)cc2c(=O)c(C(=O)O)cn(C3CC3)c12 [MOXIFLOXACIN]
fAUC/MIC [1]: 33 | fAUC/MIC [2]: 66 | MIC90 (Staphylococcus aureus): 0.125 µg/mL (≈ 0.311 µM) | fAUC/MIC [3]: 55 | fAUC/MIC [4]: 55 | fAUC/MIC [5]: 13 | Drug uptake [6]: 80% | Drug uptake [7]: 78% | fAUC/MIC [8]: 33 | fAUC/MIC [9]: 40 | fAUC/MIC [10]: 13 | fAUC/MIC [11]: 15
